Source: ChEMBL document CHEMBL3763137, “Design and synthesis of novel 4'-demethyl-4-deoxypodophyllotoxin derivatives as potential anticancer agents” (Bioorg Med Chem Lett, 2016)
The source made the active and inactive calls. No cut-off for these calls is given here.

Legend:
[1] = Antiproliferative activity against human HCT116 cells after 48 hrs by MTT assay; type: functional, cell-based; conditions: HCT-116, 48 h
In short: (§1)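 Human cancer cells (HCT-116, HepG2 or MGC-803) incubated with compound for 48 h. Viability read by MTT assay. IC50 taken from dose-response curves. Mean ± SD of three separate assays.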

[2] = system: HepG2; assay: Antiproliferative activity against human HepG2 cells after 48 hrs by MTT assay; type: functional, cell-based; conditions: HepG2, 48 h; in short: as §1
[3] = Antiproliferative activity against human MGC803 cells after 48 hrs by MTT assay; type: functional, cell-based; conditions: MGC-803, 48 h; in short: as §1
[4] = Cell cycle arrest in human MGC803 cells assessed as accumulation at G2/M phase at 10 uM after 24 hrs by propidium iodide staining based flow cytometric analysis (reference value: 1.89 %); type: functional; conditions: MGC-803
In short: (§2)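 MGC-803 cells were exposed for 24 h to 0 (untreated), 10, 20 or 40 µM. The percentage of cells in each cell-cycle phase was measured by flow cytometry. Values are mean ± SD of three independent experiments, with P compared to control.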

[5] = Downregulation of CDK1 expression in human MGC803 cells after 24 hrs by Western blot analysis; type: functional, cell-based; conditions: MGC-803
In short: (§3)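 MGC-803 cells were incubated for 24 h at 0, 10, 20 or 40 µM. Levels of cyclin A, cyclin B, CDK1, cdc25c and p21 were detected by Western blot with specific antibodies, with P compared to 0 µM.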

[6] = system: Mus musculus; assay: Toxicity in ICR mouse xenografted with human HepG2 cells assessed as body weight at 1 mg/kg, iv administered every 2 days measured on day 1 (reference value: 21 +/- 0.89 g); type: organism-based; conditions: in vivo, 48 h
[7] = system: HepG2; assay: Antitumor activity against human HepG2 cells xenografted in ICR mouse assessed as tumor growth inhibition at 1 mg/kg, iv administered every 2 days measured after 14 days relative to control; type: functional; conditions: read-out: TGI
In short: (§4)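 HepG2 xenografts established in ICR mice, then randomized into four groups (n = 10 each). Compound given intravenously every two days; control group received vehicle at 0.4 mL/mouse. Tumors weighed after two weeks (day 14); inhibitory ratio calculated versus vehicle control. Body weights recorded on days 1 and 14.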

[8] = system: HepG2; assay: Antitumor activity against human HepG2 cells xenografted in ICR mouse assessed as tumor growth inhibition at 2 mg/kg, iv administered every 2 days measured after 14 days relative to control; type: functional; conditions: read-out: TGI; in short: as §4
[9] = Cell cycle arrest in human MGC803 cells assessed as accumulation at G0/G1 phase at 20 uM after 24 hrs by propidium iodide staining based flow cytometric analysis (reference value: 77.59 %); type: functional; conditions: MGC-803; in short: as §2
[10] = Cell cycle arrest in human MGC803 cells assessed as accumulation at S phase at 10 uM after 24 hrs by propidium iodide staining based flow cytometric analysis (reference value: 20.52 %); type: functional; conditions: MGC-803; in short: as §2
[11] = Cell cycle arrest in human MGC803 cells assessed as decrease in cell level at G1 phase after 24 hrs by propidium iodide staining based flow cytometric analysis; type: functional; conditions: MGC-803; in short: as §2
[12] = Cell cycle arrest in human MGC803 cells assessed as accumulation at S phase at 40 uM after 24 hrs by propidium iodide staining based flow cytometric analysis (reference value: 20.52 %); type: functional; conditions: MGC-803; in short: as §2
[13] = Cell cycle arrest in human MGC803 cells assessed as accumulation at G2/M phase at 20 uM after 24 hrs by propidium iodide staining based flow cytometric analysis (reference value: 1.89 %); type: functional; conditions: MGC-803; in short: as §2
[14] = Cell cycle arrest in human MGC803 cells assessed as accumulation at S phase at 20 uM after 24 hrs by propidium iodide staining based flow cytometric analysis (reference value: 20.52 %); type: functional; conditions: MGC-803; in short: as §2
[15] = system: Mus musculus; assay: Toxicity in ICR mouse xenografted with HepG2 cells assessed as body weight at 1 mg/kg, iv administered every 2 days measured on day 14 (reference value: 30.10 +/- 2.39 g); type: organism-based; conditions: in vivo, 48 h
[16] = system: HepG2; assay: Antitumor activity against human HepG2 cells xenografted in iv dosed ICR mouse assessed as tumor retardation effect administered every 2 days measured after 14 days; type: functional, organism-based
[17] = Downregulation of cyclin A expression in human MGC803 cells after 24 hrs by Western blot analysis; type: functional, cell-based; conditions: MGC-803; in short: as §3
[18] = Cell cycle arrest in human MGC803 cells assessed as accumulation at G2/M phase at 40 uM after 24 hrs by propidium iodide staining based flow cytometric analysis (reference value: 1.89 %); type: functional; conditions: MGC-803; in short: as §2
[19] = Upregulation of p21 expression in human MGC803 cells at 10 to 40 uM after 24 hrs by Western blot analysis; type: functional, cell-based; conditions: MGC-803; in short: as §3
[20] = Downregulation of CDK2 expression in human MGC803 cells at 10 to 40 uM after 24 hrs by Western blot analysis; type: functional, cell-based; conditions: MGC-803
[21] = system: HepG2; assay: Antitumor activity against human HepG2 cells xenografted in ICR mouse assessed as tumor growth inhibition at 4 mg/kg, iv administered every 2 days measured after 14 days relative to control; type: functional; conditions: read-out: TGI; in short: as §4
[22] = system: Mus musculus; assay: Toxicity in ICR mouse xenografted with human HepG2 cells assessed as body weight at 4 mg/kg, iv administered every 2 days measured on day 1 (reference value: 21 +/- 0.89 g); type: organism-based; conditions: in vivo, 48 h
[23] = Downregulation of cdc25c expression in human MGC803 cells at 10 to 40 uM after 24 hrs by Western blot analysis; type: functional, cell-based; conditions: MGC-803; in short: as §3
[24] = Cell cycle arrest in human MGC803 cells assessed as accumulation at G0/G1 phase at 40 uM after 24 hrs by propidium iodide staining based flow cytometric analysis (reference value: 77.59 %); type: functional; conditions: MGC-803; in short: as §2
[25] = system: Mus musculus; assay: Toxicity in ICR mouse xenografted with HepG2 cells assessed as body weight at 2 mg/kg, iv administered every 2 days measured on day 14 (reference value: 30.10 +/- 2.39 g); type: organism-based; conditions: in vivo, 48 h
[26] = Cell cycle arrest in human MGC803 cells assessed as accumulation at G2/M phase after 24 hrs by propidium iodide staining based flow cytometric analysis; type: functional; conditions: MGC-803; in short: as §2
[27] = Cell cycle arrest in human MGC803 cells assessed as accumulation at G0/G1 phase at 10 uM after 24 hrs by propidium iodide staining based flow cytometric analysis (reference value: 77.59 %); type: functional; conditions: MGC-803; in short: as §2
[28] = system: Mus musculus; assay: Toxicity in ICR mouse xenografted with human HepG2 cells assessed as body weight at 2 mg/kg, iv administered every 2 days measured on day 1 (reference value: 21 +/- 0.89 g); type: organism-based; conditions: in vivo, 48 h
[29] = system: Mus musculus; assay: Toxicity in ICR mouse xenografted with HepG2 cells assessed as body weight at 4 mg/kg, iv administered every 2 days measured on day 14 (reference value: 30.10 +/- 2.39 g); type: organism-based; conditions: in vivo, 48 h
[30] = Downregulation of cyclin B expression in human MGC803 cells after 24 hrs by Western blot analysis; type: functional, cell-based; conditions: MGC-803; in short: as §3

COc1cc([C@@H]2c3cc4c(cc3C[C@H]3COC(=O)[C@@H]32)OCO4)cc(OC)c1OCC(=O)Nc1cccc(F)c1
IC50 [1]: > 10 µM
IC50 [2]: > 10 µM
IC50 [3]: > 10 µM

COc1cc([C@@H]2c3cc4c(cc3C[C@H]3COC(=O)[C@@H]32)OCO4)cc(OC)c1OCC(=O)Nc1ccccc1C
IC50 [1]: > 10 µM
IC50 [2]: 7.8 µM
IC50 [3]: 4.05 µM

COc1cc([C@@H]2c3cc4c(cc3C[C@H]3COC(=O)[C@@H]32)OCO4)cc(OC)c1OCC(=O)Nc1ccccc1F
Activity [4]: 7.29%
Activity [5]: Dose-dependent effect
Activity [6]: 20.82 g
inhibition in vivo at 1 mg/kg [7]: 6.09%
inhibition in vivo at 2 mg/kg [8]: 26.6%
Activity [9]: 7.22%
IC50 [1]: 2.2 µM
Activity [10]: 50.8%
IC50 [2]: 1.08 µM
Activity [11]: Dose-dependent effect
Activity [12]: 22.7%
Activity [13]: 72.3%
Activity [14]: 20.5%
Activity [15]: 29.09 g
Activity [16]: Dose-dependent effect
Activity [17]: Dose-dependent effect
Activity [18]: 75.5%
Activity [19]: Active
Activity [20]: inactive
inhibition in vivo at 4 mg/kg [21]: 45.6%
Activity [22]: 21.3 g
Activity [23]: Active
Activity [24]: 1.8%
Activity [25]: 28.36 g
Activity [26]: Dose-dependent effect
Activity [27]: 41.9%
Activity [28]: 20.91 g
Activity [29]: 27.2 g
IC50 [3]: 0.22 µM
Activity [30]: Dose-dependent effect

COc1cc([C@@H]2c3cc4c(cc3C[C@H]3COC(=O)[C@@H]32)OCO4)cc(OC)c1OCC(=O)Nc1c(C)cccc1Cl
IC50 [1]: > 10 µM
IC50 [2]: > 10 µM
IC50 [3]: 6.16 µM

COc1cc([C@@H]2c3cc4c(cc3C[C@H]3COC(=O)[C@@H]32)OCO4)cc(OC)c1OCC(=O)Nc1cccc(Cl)c1
IC50 [1]: 2.68 µM
IC50 [2]: 2.97 µM
IC50 [3]: 1.24 µM

COc1cc([C@@H]2c3cc4c(cc3C[C@H]3COC(=O)[C@@H]32)OCO4)cc(OC)c1OCC(=O)Nc1ccccc1Cl
IC50 [1]: > 10 µM
IC50 [2]: > 10 µM
IC50 [3]: > 10 µM

COc1cc([C@@H]2c3cc4c(cc3[C@@H](O[C@@H]3O[C@@H]5CO[C@@H](C)O[C@H]5[C@H](O)[C@H]3O)[C@H]3COC(=O)[C@H]23)OCO4)cc(OC)c1O [ETOPOSIDE]
IC50 [1]: 1.7 µM
IC50 [2]: 5.62 µM
IC50 [3]: > 10 µM

COc1cc([C@@H]2c3cc4c(cc3C[C@H]3COC(=O)[C@@H]32)OCO4)cc(OC)c1OCC(=O)Nc1ccccc1
IC50 [1]: > 10 µM
IC50 [2]: > 10 µM
IC50 [3]: 2.54 µM

COc1cc([C@@H]2c3cc4c(cc3C[C@H]3COC(=O)[C@@H]32)OCO4)cc(OC)c1OCC(=O)Nc1ccccc1[N+](=O)[O-]
IC50 [1]: > 10 µM
IC50 [2]: > 10 µM
IC50 [3]: > 10 µM

COc1ccc(NC(=O)COc2c(OC)cc([C@@H]3c4cc5c(cc4C[C@H]4COC(=O)[C@@H]43)OCO5)cc2OC)cc1
IC50 [1]: > 10 µM
IC50 [2]: > 10 µM
IC50 [3]: > 10 µM

COc1cc([C@@H]2c3cc4c(cc3C[C@H]3COC(=O)[C@@H]32)OCO4)cc(OC)c1OCC(=O)Nc1cccc([N+](=O)[O-])c1
IC50 [1]: 3.2 µM
IC50 [2]: > 10 µM
IC50 [3]: 2.82 µM
